Reference: ChEMBL document CHEMBL1127460, “Cancer chemopreventive 3-substituted-4-oxoretinoic acids” (J Med Chem, 1994)

Assays:
[1] = target: T1, Ornithine decarboxylase (Mus musculus) (UniProt P00860); assay: In vivo inhibition of ornithine de-carboxylase (ODC) activity induced by 12-0-tetradecanoylphorbol 13-acetate (TPA) in mouse skin; assay type: functional, organism-based
T1 sequence (whole entry): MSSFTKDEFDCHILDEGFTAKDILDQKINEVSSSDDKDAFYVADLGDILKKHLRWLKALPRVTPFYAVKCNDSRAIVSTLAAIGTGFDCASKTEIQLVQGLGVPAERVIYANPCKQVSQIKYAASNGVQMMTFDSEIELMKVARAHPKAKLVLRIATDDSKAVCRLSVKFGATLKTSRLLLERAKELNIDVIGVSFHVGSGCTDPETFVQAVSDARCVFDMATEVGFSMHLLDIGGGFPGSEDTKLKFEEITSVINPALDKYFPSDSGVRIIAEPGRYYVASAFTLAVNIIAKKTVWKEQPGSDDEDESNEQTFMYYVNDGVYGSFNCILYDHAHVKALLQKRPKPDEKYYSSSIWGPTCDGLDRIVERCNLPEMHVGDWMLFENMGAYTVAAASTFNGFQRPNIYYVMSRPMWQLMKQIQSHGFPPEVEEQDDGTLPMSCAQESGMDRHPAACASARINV
Procedure, shortened: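 Mouse-skin assay of TPA induction of ornithine decarboxylase, after Verma et al. Retinoid-treated groups are compared with TPA-induced controls. ODC activity is expressed as a percentage of control-group activity and averaged over the stated number of tests.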

[2] = target: T1, Ornithine decarboxylase (Mus musculus); assay: Inhibition of TPA-induced ODC activity as percentage of the average no. of papillomas / mouse in groups of control mice was determined using papilloma assay; assay type: functional; parameters: concentration or dose not given beside the values
Procedure, shortened: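 CD-1 female mice, shaved skin, initiated once with 51.2 μg DMBA in 0.2 mL acetone. From two weeks later, TPA 2 nmol in acetone twice weekly to the same area for 12–15 weeks. Tumors per mouse counted at the end, 10–15 mice per group. Group averages are expressed as a percentage of controls and averaged across experiments.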

Compound	Average [1] [%]	Control [2] [%]
CCC1CC(C)(C)C(/C=C/C(C)=C/C=C/C(C)=C/C(=O)O)=C(C)C1=O (stereo unspecified)	40	57
CC1=C(/C=C/C(C)=C/C=C/C(C)=C/C(=O)O)C(C)(C)CC(C)(C)C1=O	26	25
CCC1CC(C)(C)C(/C=C/C(C)=C/C=C/C(C)=C/C(=O)OC)=C(C)C1=O (stereo unspecified)	31	68
C#CCC1CC(C)(C)C(/C=C/C(C)=C/C=C/C(C)=C/C(=O)O)=C(C)C1=O (stereo unspecified)	47	64
C=CCC1CC(C)(C)C(/C=C/C(C)=C/C=C/C(C)=C/C(=O)O)=C(C)C1=O (stereo unspecified)	68	47
COC(=O)/C=C(C)/C=C/C=C(C)/C=C/C1=C(C)C(=O)CCC1(C)C	18	25
CC1=C(/C=C/C(C)=C/C=C/C(C)=C/C(=O)O)C(C)(C)CC(Cc2ccccc2)C1=O (stereo unspecified)	34	38
COC(=O)/C=C(C)/C=C/C=C(C)/C=C/C1=C(C)C(=O)C(Cc2ccccc2)CC1(C)C (stereo unspecified)	56	78
COC(=O)/C=C(C)/C=C/C=C(C)/C=C/C1=C(C)C(=O)C(C)CC1(C)C (stereo unspecified)	28	27
C#CCC1CC(C)(C)C(/C=C/C(C)=C/C=C/C(C)=C/C(=O)OC)=C(C)C1=O (stereo unspecified)	34	40
CC1=C(/C=C/C(C)=C/C=C/C(C)=C/C(=O)O)C(C)(C)CC(C/C=C/c2ccccc2)C1=O (stereo unspecified)	23	39

Second part, the compound after the results:

Average [1] [%]	Control [2] [%]	Compound
8	16	CC1=C(/C=C/C(C)=C/C=C/C(C)=C/C(=O)O)C(C)(C)CCC1
31	20	COC(=O)/C=C(C)/C=C/C=C(C)/C=C/C1=C(C)C(=O)C(C/C=C/c2ccccc2)CC1(C)C (stereo unspecified)
56	42	C=CCC1CC(C)(C)C(/C=C/C(C)=C/C=C/C(C)=C/C(=O)OC)=C(C)C1=O (stereo unspecified)
17	39	CC1=C(/C=C/C(C)=C/C=C/C(C)=C/C(=O)O)C(C)(C)CCC1=O (stereo in doubt; 3a)
26	29	CC1=C(/C=C/C(C)=C/C=C/C(C)=C/C(=O)O)C(C)(C)CC(C)C1=O (stereo unspecified)
60	89	CC1=C(/C=C/C(C)=C/C=C/C(C)=C/C(=O)Nc2ccc(O)cc2)C(C)(C)CCC1
22	22	COC(=O)/C=C(C)/C=C/C=C(C)/C=C/C1=C(C)C(=O)C(C)(C)CC1(C)C
